Experimental findings from ChEMBL document CHEMBL1136574, “Organic phenyl arsonic acid compounds with potent antileukemic activity” (Bioorg Med Chem Lett, 2003) are described below.

Molecules are shown by their SMILES.

The test system of one assay is MOLT-3. Kind of assay: Antileukemic activity against human leukemia MOLT-3(T-lineage ALL) cell line. The format is functional, cell-based. In short, it runs like this: (§1)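 Cells treated with compounds in 96-well plates, incubated 48 h at 37 °C; cytotoxicity read by MTT assay; IC50 values calculated by curve fitting.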
For a further assay, the system named is NALM-6. Description: Antileukemic activity against human leukemia NALM-6 (B-lineage ALL) cell line. It counts as functional, cell-based. In short, it runs like this: as §1

Usually IC50 stands for the concentration that gives 50% inhibition. High values mean lower potency, low ones higher potency. For `COc1cc2ncnc(Nc3ccc(/N=N/c4ccc([As](=O)(O)O)cc4)cc3)c2cc1OC`, the results for the IC50 in the assay with MOLT-3 and in the assay on NALM-6 were 13.9 µM and 16.9 µM, respectively. `Nc1ccc([As](=O)(O)O)cc1` [ARSANILIC ACID]: the IC50 with NALM-6 is above 100 µM. As to `CSc1nccc(Nc2ccc(/N=N/c3ccc([As](=O)(O)O)cc3)cc2)n1`, the IC50 in the assay on MOLT-3 was found to be 4.1 µM; with NALM-6 it was 6.1 µM.

Consider `O=[As](O)(O)c1ccc(/N=N/c2ccc(Nc3[nH]cnc4ncnc3-4)cc2)cc1`, for which the IC50 in the assay on MOLT-3 worked out at 21.6 µM; in the assay on NALM-6, 22.5 µM.

`O=[As](O)(O)c1ccccc1Nc1nc(C(Cl)(Cl)Cl)nc2ccccc12`: the IC50 in the assay on MOLT-3 and in the assay on NALM-6 was above 100 µM each time.

For `O=[As](O)(O)c1ccc(Nc2nc(C(Cl)(Cl)Cl)nc3ccccc23)cc1`, the IC50 in the assay on MOLT-3 and with NALM-6 was above 100 µM throughout.

Take `O=[As](O)(O)c1ccc(/N=N/c2ccc(Nc3nc(C(Cl)(Cl)Cl)nc4ccccc34)cc2)cc1`: the IC50 worked out at 2 µM in the assay on MOLT-3 and 1.1 µM in the assay on NALM-6. Regarding `COc1cc2ncnc(Nc3ccc([As](=O)(O)O)cc3)c2cc1OC`, the 50% inhibitory concentration (IC50) in the assay on MOLT-3 and in the assay on NALM-6 was above 100 µM throughout. Consider `CSc1nccc(Nc2ccc([As](=O)(O)O)cc2)n1`, for which the IC50 stood at 9.1 µM with MOLT-3 and 5.6 µM with NALM-6.

In the case of `CSc1nccc(Nc2ccccc2[As](=O)(O)O)n1`, the IC50 in the assay on MOLT-3 came to 2.3 µM; in the assay with NALM-6 it was 1.5 µM. For the compound `COc1cc2ncnc(Nc3ccccc3[As](=O)(O)O)c2cc1OC`, the values for the IC50 with MOLT-3 and in the assay on NALM-6 were 55.6 µM and 46.6 µM, respectively.
